Drawing on ChEMBL document CHEMBL5705897, “Characterization of WZ4003 and HTH-01-015 as selective inhibitors of the LKB1-tumour-suppressor-activated NUAK kinases” (Biochem J, 2014), this text covers inhibition and Activity for three compounds.

The source made the active and inactive calls. No cut-off for these calls is given here.

Experiment [1] concerns the target NUAK family SNF1-like kinase 2 (Homo sapiens) (UniProt Q9H093). The experiment in a line: Inhibition of GST-tagged NUAK2 (unknown origin) expressed in HEK293 cells using ALNRTSSDSALHRRR as substrate incubated for 30 mins in presence of [gamma-32P]-ATP by Cerenkov counting method. In kind it is cell-based. In a few lines:
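GST–NUAK2 purified on glutathione–Sepharose from HEK-293 cells 36–48 h after transient transfection; 100 ng enzyme in 50 mM Tris/HCl pH 7.5, 0.1 mM EGTA, 10 mM magnesium acetate, 200 μM Sakamototide, 0.1 mM [γ-32P]ATP, inhibitor in DMSO; 30 min at 30 °C, stopped with 25 mM EDTA, spotted on P81, Cerenkov counted; triplicate; IC50 by non-linear regression versus DMSO control.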

For experiment [2], the target named is Tyrosine-protein kinase JAK2 (Homo sapiens) (UniProt O60674). The experiment in a line: Inhibition of JAK2 (unknown origin) activity at 1 uM relative to control. In a few lines: (§1)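 Screened at the International Centre for Protein Kinase Profiling against a 140-kinase panel, with inhibitor at 0.1 or 1 μM; activity expressed as percentage of DMSO control reactions, mean of triplicate reactions.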

The target of experiment [3] is Aurora kinase B (Homo sapiens) (UniProt Q96GD4). The experiment is described as follows: Inhibition of recombinant human N-terminal His6-tagged Aurora B (1 to 344 residues) expressed in Escherichia coli at 1 uM using LRRLSLGLRRLSLGLRRLSLGLRRLSLG as substrate incubated for 30 mins in presence of [gamma-33P]ATP by filter binding method. The method in brief:
as §1

The target of experiment [4] is Tyrosine-protein kinase ABL1 (Homo sapiens) (UniProt P00519). The experiment is described as follows: Inhibition of recombinant human N-terminal GST-tagged ABL (118 to 535 residues) expressed in Escherichia coli co-expressed with His-tagged YopH at 1 uM using EAIYAAPFAKKK as substrate incubated for 30 mins in presence of [gamma-33P]ATP by filter binding method. In a few lines: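 Run within a 140-kinase specificity panel at the International Centre for Protein Kinase Profiling. Compounds were dissolved in DMSO and tested in vitro at 0.1 or 1 μM. Activity is expressed as percentage of kinase activity in DMSO control reactions, as the mean ± S.D. of triplicate reactions.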

The target in experiment [5] is T1, NUAK family SNF1-like kinase 1 (Homo sapiens) (UniProt O60285).
T1 sequence (whole entry): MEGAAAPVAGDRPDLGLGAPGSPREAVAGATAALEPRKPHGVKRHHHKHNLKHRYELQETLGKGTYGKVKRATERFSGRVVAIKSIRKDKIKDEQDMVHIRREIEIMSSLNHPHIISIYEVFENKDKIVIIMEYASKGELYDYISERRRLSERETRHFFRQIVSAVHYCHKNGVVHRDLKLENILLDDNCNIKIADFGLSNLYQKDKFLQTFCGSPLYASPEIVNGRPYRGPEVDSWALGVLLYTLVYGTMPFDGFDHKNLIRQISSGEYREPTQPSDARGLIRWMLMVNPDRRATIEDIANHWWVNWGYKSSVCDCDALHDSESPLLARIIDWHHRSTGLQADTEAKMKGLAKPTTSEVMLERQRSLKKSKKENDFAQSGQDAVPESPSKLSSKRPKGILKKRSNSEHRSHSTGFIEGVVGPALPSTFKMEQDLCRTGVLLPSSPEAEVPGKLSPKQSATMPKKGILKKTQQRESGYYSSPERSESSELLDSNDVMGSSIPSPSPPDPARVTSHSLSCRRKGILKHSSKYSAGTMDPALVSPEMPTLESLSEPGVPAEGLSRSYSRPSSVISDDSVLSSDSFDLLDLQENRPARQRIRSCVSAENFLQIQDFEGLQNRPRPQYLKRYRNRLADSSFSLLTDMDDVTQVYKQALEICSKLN
The experiment is described as follows: Inhibition of NUAK1 in HEK293 cells assessed as reduction in MYPT1 phosphorylation at Ser445 residue at 0.1 to 10 uM incubated for 16 hrs by immunoblot analysis. It counts as cell-based. The conditions noted are these: dose 0.1-10 µM. In a few lines: (§2)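 HEK-293 cells exposed to inhibitor or DMSO for 16 h; medium replaced by EDTA-PBS dissociation buffer with the same inhibitor concentration to induce detachment (gentle tapping, 70 g, 3 min); cells lysed at once; MYPT1 immunoprecipitated from 0.5 mg lysate, blotted for p-Ser445 and total MYPT1; repeated three times.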

In experiment [6] the target is T2, Aurora kinase A (Homo sapiens) (UniProt O14965).
T2 sequence (whole entry): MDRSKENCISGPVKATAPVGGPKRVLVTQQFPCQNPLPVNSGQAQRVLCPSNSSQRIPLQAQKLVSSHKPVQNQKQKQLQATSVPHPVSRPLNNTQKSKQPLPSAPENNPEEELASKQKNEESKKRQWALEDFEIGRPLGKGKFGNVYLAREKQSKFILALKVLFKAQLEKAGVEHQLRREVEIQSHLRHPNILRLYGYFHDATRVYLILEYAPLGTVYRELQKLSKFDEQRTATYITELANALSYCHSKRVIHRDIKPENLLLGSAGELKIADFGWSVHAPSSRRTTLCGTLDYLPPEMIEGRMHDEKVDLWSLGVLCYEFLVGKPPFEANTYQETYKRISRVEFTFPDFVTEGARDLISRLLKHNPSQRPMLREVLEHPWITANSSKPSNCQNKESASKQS
The experiment in a line: Inhibition of recombinant human N-terminal Hi6-tagged Aurora A (2 to 403 residues) expressed in Escherichia coli 1 uM using LRRLSLGLRRLSLGLRRLSLGLRRLSLG as substrate incubated for 30 mins in presence of [gamma-33P]ATP by filter binding method. The method in brief:
as §1

In experiment [7] the target is MAP/microtubule affinity-regulating kinase 3 (Homo sapiens) (UniProt P27448). The experiment in a line: Inhibition of recombinant human N-terminal His6-tagged MARK3 (2 to 729 residues) expressed in baculovirus infected Sf21 cells at 1 uM using CHKtide as substrate incubated for 30 mins in presence of [gamma-33P]ATP by filter binding method. In a few lines: as §1

The target of experiment [8] is Serine/threonine-protein kinase BRSK1 (Homo sapiens) (UniProt Q8TDC3). The experiment in a line: Inhibition of recombinant human N-terminal His6-tagged BRSK1 (2 to 778 residues) expressed in baculovirus infected Sf21 cells at 1 uM using KKLNRTLSFAEPG as substrate incubated for 30 mins in presence of [gamma-33P]ATP by filter binding method. In a few lines:
as §1

The target in experiment [9] is AMPK alpha1/beta2/gamma1 (Homo sapiens) (UniProt O43741+P54619+Q13131). The experiment in a line: Inhibition of recombinant N-terminal His6-tagged human AMPKalpha1 (11 to 559 residues)/AMPKbeta2 (1 to 272 residues)/AMPKgamma1 (1 to 331 residues) expressed in baculovirus infected Sf21 cells at 1 uM using SAMS as substrate incubated for 30 mins in presence of [gamma-33P]ATP by filter binding method. In a few lines: as §1

For experiment [10], the target named is Serine/threonine-protein kinase MARK1 (Homo sapiens) (UniProt Q9P0L2). The experiment is described as follows: Inhibition of recombinant human N-terminal His6-tagged MARK1 (2 to 795 residues) expressed in baculovirus infected Sf21 cells at 1 uM using KKKVSRSGLYRSPSMPENLNRPR as substrate incubated for 30 mins in presence of [gamma-33P]ATP by filter binding method. In a few lines:
as §1

Experiment [11] has as its system MEF. The experiment is described as follows: Inhibition of NUAK1 in NUAK1+/+ MEF cells assessed as reduction in MYPT1 phosphorylation at Ser445 residues at 10 uM after 16 hrs by immunoblot analysis. It counts as cell-based. The conditions noted are these: Mus musculus. In a few lines: (§3)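 U2OS cells or NUAK1+/+ MEFs treated with or without 10 μM inhibitor for 16 h, then 20 min in EDTA-PBS dissociation buffer with 10 μM inhibitor or DMSO; detached by tapping and 70 g 3 min spin, lysed immediately and immunoblotted for MYPT1 p-Ser445; three separate experiments.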

Experiment [12] has as its system U2OS. The experiment in a line: Antiproliferative activity against human U2OS cells assessed as reduction in cell viability at 10 uM after 5 days by CellTiter 96 non-radioactive cell proliferation assay. The conditions noted are these: time 5.0 day. It counts as functional, cell-based. The method in brief: (§4)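 Colorimetric CellTiter 96 AQueous proliferation assay in 96-well format; 2000 cells/well seeded for U2OS, 3000 cells/well for MEFs; grown 5 days with or without 10 μM inhibitor; run in triplicate. Inhibitors dissolved in DMSO, final DMSO in medium ≤1%. MEFs cultured in DMEM/10% FBS, glutamine, non-essential amino acids, sodium pyruvate.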

Experiment [13] has as its system MEF. The experiment is described as follows: Antiproliferative activity against NUAK1+/+ MEF cells assessed as reduction in cell viability at 10 uM after 5 days by CellTiter 96 non-radioactive cell proliferation assay. It counts as functional, cell-based. The conditions noted are these: Mus musculus, time 5.0 day. In a few lines: as §4
In experiment [14] the target is T1, NUAK family SNF1-like kinase 1 (Homo sapiens). The experiment in a line: Inhibition of NUAK1 in HEK293 cells assessed as reduction in MYPT1 phosphorylation at Ser445 residue at 10 uM incubated for 16 hrs by immunoblot analysis. In kind it is cell-based. The method in brief:
as §2

Experiment [15] deals with U2OS. The experiment in a line: Inhibition of cell invasion in human U2OS cells at 10 uM incubated for 16 hrs by matrigel based transwell assay. It counts as functional. The method in brief: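 Growth-factor-reduced Matrigel Transwell invasion: U2OS cells serum-deprived 2 h, detached, 2.5×10^5 cells in DMEM/1% BSA added to upper chambers in triplicate, DMEM/10% FBS as chemoattractant below; 16 h at 37 °C, 5% CO2 with or without 10 μM inhibitor in both compartments; cells on lower filter face fixed, stained, imaged ×10 and counted; mean ± S.D.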

In experiment [16] the test system is MEF. The experiment is described as follows: Inhibition of cell migration in NUAK1+/+ MEF cells at 10 uM pre incubated for 1 hr followed by overnight incubation and measured after 15 to 20 hrs by microscopic based wound healing assay. In kind it is functional. The conditions noted are these: Mus musculus. In a few lines:
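Wound healing: equal MEF numbers loaded into both chambers of inserts with a 500 μm gap, inhibitor (10 μM) added 1 h before; after overnight at 37 °C, 5% CO2 insert removed and gap closure filmed by time-lapse microscopy every 2 min over 15–20 h; triplicate.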

In experiment [17] the target is High affinity nerve growth factor receptor (Homo sapiens) (UniProt P04629). The experiment in a line: Inhibition of recombinant human N-terminal His6-tagged TrkA (441 to 760 residues) expressed in baculovirus infected Sf21 cells assessed as remaining activity at 1 uM using Poly(Glu,Tyr) as substrate incubated for 30 mins in presence of [gamma-33P]ATP by filter binding method relative to control. The method in brief:
as §1

Experiment [18] addresses T1, NUAK family SNF1-like kinase 1 (Homo sapiens). The experiment in a line: Inhibition of NUAK1 (unknown origin) expressed in HEK293 cells assessed as reduction in MYPT1 phosphorylation at Ser445 residue at 30 uM incubated for 16 hrs by immunoblot analysis. In kind it is cell-based. In a few lines: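 HEK-293 Flp/In T-Rex cells stably expressing HA–NUAK1 or HA–NUAK1[A195T] (doxycycline 0.1 μg/ml, 16–24 h to induce) treated with inhibitor 16 h, then detached in EDTA-PBS dissociation buffer containing the same inhibitor concentration, tapped and spun 70 g 3 min; lysed, endogenous MYPT1 immunoprecipitated from 0.5 mg lysate and immunoblotted for p-Ser445 and total MYPT1; three separate experiments.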

Experiment [19] shares this target. The experiment is described as follows: Inhibition of NUAK1 in human U2OS cells assessed as reduction in MYPT1 phosphorylation at Ser445 residues at 10 uM after 16 hrs by immunoblot analysis. It counts as cell-based. The method in brief:
as §3

Tyrosine-protein kinase ABL1 (Homo sapiens), sequence (P00519 whole entry, the tested form may be a part): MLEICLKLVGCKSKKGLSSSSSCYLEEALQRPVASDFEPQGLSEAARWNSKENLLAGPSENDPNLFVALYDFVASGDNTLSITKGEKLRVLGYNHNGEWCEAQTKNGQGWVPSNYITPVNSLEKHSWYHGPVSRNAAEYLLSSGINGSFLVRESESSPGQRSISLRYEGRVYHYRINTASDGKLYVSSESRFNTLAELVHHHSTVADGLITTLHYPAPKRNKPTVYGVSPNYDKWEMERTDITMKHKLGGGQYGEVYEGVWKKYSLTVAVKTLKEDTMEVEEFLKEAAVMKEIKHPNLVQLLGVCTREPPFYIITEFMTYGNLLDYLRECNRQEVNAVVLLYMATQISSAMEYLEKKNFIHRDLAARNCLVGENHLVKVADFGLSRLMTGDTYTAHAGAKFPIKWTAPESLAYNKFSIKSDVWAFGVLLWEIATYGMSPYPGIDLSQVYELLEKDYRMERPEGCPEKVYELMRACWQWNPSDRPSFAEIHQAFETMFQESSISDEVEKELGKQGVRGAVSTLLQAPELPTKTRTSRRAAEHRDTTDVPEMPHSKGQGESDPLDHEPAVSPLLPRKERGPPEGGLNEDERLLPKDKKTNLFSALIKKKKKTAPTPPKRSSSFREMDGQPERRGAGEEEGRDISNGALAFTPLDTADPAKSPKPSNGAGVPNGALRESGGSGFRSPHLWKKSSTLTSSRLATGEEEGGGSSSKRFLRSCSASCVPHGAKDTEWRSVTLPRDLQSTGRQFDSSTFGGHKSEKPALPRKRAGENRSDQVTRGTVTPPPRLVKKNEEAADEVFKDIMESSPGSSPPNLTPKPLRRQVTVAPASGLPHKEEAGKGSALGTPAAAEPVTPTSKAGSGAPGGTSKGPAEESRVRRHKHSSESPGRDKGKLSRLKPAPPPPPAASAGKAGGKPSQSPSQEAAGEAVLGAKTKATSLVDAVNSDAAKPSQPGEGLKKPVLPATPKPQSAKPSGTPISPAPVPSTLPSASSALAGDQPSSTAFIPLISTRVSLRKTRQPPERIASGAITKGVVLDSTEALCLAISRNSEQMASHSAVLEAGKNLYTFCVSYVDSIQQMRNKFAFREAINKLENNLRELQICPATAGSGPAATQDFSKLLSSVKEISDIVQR
NUAK family SNF1-like kinase 2 (Homo sapiens), sequence (Q9H093 whole entry): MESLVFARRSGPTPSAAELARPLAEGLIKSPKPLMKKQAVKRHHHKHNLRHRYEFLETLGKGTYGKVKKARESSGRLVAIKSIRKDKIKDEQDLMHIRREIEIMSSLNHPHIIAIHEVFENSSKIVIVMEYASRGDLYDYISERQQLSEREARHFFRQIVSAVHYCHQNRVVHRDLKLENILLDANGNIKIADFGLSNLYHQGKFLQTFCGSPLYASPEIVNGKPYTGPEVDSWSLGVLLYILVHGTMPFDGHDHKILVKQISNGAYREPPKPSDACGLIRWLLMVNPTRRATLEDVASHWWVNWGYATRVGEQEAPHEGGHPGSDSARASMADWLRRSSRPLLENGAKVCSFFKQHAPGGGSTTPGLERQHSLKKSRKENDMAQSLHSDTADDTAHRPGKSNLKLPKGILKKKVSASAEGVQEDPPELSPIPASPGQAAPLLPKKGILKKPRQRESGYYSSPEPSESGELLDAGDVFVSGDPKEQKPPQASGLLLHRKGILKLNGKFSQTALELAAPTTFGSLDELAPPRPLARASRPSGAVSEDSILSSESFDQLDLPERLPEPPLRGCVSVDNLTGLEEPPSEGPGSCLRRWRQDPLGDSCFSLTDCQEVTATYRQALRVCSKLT
Tyrosine-protein kinase JAK2 (Homo sapiens), sequence (O60674 whole entry): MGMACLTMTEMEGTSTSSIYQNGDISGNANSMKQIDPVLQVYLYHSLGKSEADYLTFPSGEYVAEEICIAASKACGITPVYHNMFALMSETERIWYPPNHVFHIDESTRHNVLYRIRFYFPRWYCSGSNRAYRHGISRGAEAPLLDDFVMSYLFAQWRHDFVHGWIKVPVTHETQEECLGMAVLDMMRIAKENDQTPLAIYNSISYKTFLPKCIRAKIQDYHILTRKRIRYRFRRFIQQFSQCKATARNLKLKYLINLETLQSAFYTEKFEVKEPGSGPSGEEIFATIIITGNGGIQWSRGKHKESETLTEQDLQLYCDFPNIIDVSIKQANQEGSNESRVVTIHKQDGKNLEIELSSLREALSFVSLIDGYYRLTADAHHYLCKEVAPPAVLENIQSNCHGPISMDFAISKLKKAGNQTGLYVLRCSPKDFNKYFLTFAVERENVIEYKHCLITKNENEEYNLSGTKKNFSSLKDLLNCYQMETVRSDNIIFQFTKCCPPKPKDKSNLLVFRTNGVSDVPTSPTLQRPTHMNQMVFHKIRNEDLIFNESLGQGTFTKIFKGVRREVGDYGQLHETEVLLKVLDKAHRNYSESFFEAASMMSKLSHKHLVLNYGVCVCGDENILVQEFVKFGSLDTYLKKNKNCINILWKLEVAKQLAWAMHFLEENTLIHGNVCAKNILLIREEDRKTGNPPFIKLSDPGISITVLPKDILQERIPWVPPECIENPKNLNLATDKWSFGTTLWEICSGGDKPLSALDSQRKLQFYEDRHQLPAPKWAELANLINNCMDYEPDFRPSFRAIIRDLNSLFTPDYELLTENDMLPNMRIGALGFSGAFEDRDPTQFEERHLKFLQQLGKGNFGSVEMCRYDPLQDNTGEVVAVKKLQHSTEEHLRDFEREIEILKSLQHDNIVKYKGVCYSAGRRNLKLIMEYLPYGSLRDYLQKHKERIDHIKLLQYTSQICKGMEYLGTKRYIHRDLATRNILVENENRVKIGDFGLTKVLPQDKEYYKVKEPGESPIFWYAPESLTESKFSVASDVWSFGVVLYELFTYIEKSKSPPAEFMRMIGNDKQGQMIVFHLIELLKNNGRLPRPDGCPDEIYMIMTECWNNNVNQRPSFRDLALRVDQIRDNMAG
Aurora kinase B (Homo sapiens), sequence (Q96GD4 whole entry, the tested form may be a part): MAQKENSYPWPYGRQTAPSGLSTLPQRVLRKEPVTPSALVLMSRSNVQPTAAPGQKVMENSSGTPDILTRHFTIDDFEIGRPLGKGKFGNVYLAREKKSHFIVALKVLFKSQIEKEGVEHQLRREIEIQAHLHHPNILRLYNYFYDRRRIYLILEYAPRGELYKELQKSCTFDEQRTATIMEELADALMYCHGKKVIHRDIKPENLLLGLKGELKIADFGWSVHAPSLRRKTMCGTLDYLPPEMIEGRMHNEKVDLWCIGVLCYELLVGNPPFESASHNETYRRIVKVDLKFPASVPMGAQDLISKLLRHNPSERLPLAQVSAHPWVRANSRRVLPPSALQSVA
Serine/threonine-protein kinase MARK1 (Homo sapiens), sequence (Q9P0L2 whole entry, looked up, the tested form may be a part): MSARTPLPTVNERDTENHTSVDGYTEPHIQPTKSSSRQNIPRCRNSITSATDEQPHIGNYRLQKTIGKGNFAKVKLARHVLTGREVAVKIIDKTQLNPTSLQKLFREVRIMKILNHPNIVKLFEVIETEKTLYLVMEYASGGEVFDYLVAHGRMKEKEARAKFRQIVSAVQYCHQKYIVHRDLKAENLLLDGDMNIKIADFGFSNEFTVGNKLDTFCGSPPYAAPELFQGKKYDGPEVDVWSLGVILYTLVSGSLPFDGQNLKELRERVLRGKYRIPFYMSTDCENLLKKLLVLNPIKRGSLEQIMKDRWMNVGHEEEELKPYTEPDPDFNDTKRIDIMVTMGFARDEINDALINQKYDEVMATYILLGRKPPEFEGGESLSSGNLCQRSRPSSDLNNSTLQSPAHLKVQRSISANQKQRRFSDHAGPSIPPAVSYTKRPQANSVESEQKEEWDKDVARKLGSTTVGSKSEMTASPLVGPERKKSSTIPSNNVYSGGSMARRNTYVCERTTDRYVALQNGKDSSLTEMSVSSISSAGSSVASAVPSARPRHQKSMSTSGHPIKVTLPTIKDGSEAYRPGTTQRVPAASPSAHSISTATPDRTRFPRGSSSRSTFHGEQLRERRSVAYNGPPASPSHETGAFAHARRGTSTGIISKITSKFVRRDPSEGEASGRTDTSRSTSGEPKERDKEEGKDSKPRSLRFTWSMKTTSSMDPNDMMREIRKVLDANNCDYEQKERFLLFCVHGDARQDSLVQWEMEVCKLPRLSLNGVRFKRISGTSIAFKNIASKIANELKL
Serine/threonine-protein kinase BRSK1 (Homo sapiens), sequence (Q8TDC3 whole entry, the tested form may be a part): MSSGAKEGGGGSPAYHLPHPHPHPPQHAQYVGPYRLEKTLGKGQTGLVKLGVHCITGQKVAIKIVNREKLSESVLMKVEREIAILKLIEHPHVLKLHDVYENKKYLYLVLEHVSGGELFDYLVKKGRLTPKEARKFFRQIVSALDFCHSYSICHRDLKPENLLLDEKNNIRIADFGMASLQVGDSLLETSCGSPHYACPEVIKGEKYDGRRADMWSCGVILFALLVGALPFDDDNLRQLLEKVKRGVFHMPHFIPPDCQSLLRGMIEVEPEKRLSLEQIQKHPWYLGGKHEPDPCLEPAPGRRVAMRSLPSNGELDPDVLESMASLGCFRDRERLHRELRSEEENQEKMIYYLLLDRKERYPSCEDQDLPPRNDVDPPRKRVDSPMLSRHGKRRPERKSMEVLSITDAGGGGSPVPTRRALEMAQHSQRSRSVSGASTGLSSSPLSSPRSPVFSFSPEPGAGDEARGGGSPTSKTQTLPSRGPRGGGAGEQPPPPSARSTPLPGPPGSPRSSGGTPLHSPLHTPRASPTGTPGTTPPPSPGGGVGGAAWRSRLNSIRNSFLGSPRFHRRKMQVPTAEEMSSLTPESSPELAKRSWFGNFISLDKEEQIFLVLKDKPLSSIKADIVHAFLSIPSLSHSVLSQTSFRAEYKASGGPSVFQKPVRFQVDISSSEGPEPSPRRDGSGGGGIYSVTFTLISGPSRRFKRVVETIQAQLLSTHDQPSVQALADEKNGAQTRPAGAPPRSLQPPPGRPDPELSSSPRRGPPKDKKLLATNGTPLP

Regarding `CN1C(=O)c2cc3ccccc3cc2N(C)c2nc(Nc3cnn(C4CCNCC4)c3)ncc21`, the inhibition result in experiment [1] was “inactive”. Besides, the inhibition result in experiment [2], in experiment [3], in experiment [4], in experiment [5] and in [6] was “Active” each time.
On to `CN1C(=O)c2ccccc2N(C)c2nc(Nc3cnn(C4CCNCC4)c3)ncc21`, for which the inhibition result in experiment [7], in [8], in experiment [9], in experiment [2], in experiment [3] and in experiment [4] was “Active” each time. The inhibition entry in experiment [5], in experiment [6] and in [10] was “Active” in each case. Besides, the inhibition entry in [1] is “inactive”.
In the case of `Cc1nc(Nc2cnn(C3CCNCC3)c2)nc2c1N(C)C(=O)c1cc3ccccc3cc1N2C`, the inhibition result (with MEF [11]; in the experiment on U2OS [12]; in the experiment with MEF [13]; in experiment [14]; with U2OS [15]; in the experiment with MEF [16]) was “Active” in each case. The inhibition entry in experiment [18] and in experiment [19] was “Active” in each case. Further, the Activity in experiment [17] was determined as 82%.
